Source: PubChem (several laboratories)
Tb hexokinase – blocks Trypanosoma brucei hexokinase 1 activity | recombinant TbHK1, G6PDH-coupled NADH A340 | inhibition, % at 10 µM | 220,000 compounds, 0.11% hits;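 active = inhibition of 50% or more in the single-dose primary screen; inactive = inhibition below 50%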
HKDC1 inh – HKDC1 (human) hexokinase inhibition; Q2TB90; recombinant HKDC1, G6PDH/diaphorase resazurin coupled fluorescence; inhibition, % at 20 µM; 340,000 compounds, 0.16% hits; AID 493160;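 active = inhibition above about 35% when tested at 20 µM, limit read from the data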
Target sequence (Q2TB90 whole entry, looked up): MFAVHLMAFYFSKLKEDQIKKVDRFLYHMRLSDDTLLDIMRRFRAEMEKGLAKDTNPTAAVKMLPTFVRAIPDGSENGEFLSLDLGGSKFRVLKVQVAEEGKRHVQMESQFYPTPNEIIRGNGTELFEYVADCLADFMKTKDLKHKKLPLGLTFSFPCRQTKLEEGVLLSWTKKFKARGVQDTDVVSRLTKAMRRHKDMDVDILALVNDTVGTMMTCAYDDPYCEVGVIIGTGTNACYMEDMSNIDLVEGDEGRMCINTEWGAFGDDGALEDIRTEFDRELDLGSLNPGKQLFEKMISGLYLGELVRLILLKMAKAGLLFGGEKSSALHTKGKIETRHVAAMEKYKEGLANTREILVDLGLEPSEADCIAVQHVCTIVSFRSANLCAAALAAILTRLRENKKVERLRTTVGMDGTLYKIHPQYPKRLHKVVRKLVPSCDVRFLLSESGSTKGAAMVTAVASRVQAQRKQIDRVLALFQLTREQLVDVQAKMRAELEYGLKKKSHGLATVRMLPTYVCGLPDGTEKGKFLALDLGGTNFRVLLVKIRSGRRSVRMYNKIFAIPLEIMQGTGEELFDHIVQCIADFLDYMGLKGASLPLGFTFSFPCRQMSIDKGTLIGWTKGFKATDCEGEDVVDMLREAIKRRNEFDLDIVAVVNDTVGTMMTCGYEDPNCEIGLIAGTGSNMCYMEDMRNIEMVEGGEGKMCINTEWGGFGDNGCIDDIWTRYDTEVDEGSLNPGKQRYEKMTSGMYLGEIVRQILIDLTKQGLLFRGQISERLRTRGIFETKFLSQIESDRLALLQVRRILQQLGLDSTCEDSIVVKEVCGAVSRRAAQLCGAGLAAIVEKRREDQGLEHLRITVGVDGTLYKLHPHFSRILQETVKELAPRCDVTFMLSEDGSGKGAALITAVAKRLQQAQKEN
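Test system: recombinant HKDC1 (HK5) hexokinase enzyme, produced in-house / Doses: 20 µM test compound, 1% DMSO / Timing: 90 min, room temperature / Detection: G6PDH/diaphorase-coupled fluorescence, 1 mM NADP, 100 µM resazurin, 525/613 nm / Control set: DMSO wells with and without enzyme mix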
PfGluPho inh – PfG6PD (Plasmodium falciparum) enzyme inhibition | PfGluPho enzyme, NADPH resazurin-diaphorase fluorescence | 350,000 compounds, 0.78% hits | inhibition, % at 20 µM;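 active = inhibition reaching at least a set limit at 20 µM in the primary screen, cut at about 59% in these data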
G6PDH CS – L. mesenteroides G6PDH inhibition counter-screen; 200,000 compounds, 0.12% hits; Purified L. mesenteroides G6PDH, diaphorase/resazurin coupled fluorescence, 45 min; inhibition, % at 5 µM; AID 1020; in the data active = inhibition above about 50%
Diaph inh CS – counter-screen for diaphorase-based assays: diaphorase inhibitors and chemical oxidizers; inhibition, % at 20 µM; 190,000 compounds, 0.69% hits; AID 1217; diaphorase resazurin-to-resorufin fluorescence, NADH, 16 min; bacterial (C. kluyveri) enzyme, not human;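 active = primary screen inhibition at 20 µM above a set limit, cut at about 50% in these data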
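System: Diaphorase enzyme from Clostridium kluyveri | Amount: Enzyme working solution with 0.14 U/mL diaphorase | Benchmarks: No-NADH positive control and DMSO neutral control | Signal: Fluorescence of resorufin formed from resazurin, Ex 544/Em 590 nm | Schedule: 16-min room-temperature incubation before reading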
Large screens that a line does not name were inactive. Sampled rows, rich in hits. Any-hit rate of the full collection: about 1.3%.

Cc1ccc(NCc2ccc(O)c3ncccc23)cc1C	Diaph inh CS 78
CCOC(=O)c1c2ccc(OCC(=O)N/N=C/c3ccccc3C(F)(F)F)cc2n2ccccc12	Diaph inh CS 52 (no result: HKDC1 inh, PfGluPho inh)
CC(C)N(CC#CCC1(O)c2ccccc2-c2ccccc21)CCO	Diaph inh CS 59.8
CCN=c1scc(-c2cccs2)n1/N=C/c1cc(OC)ccc1O	none
Cc1ccc(-c2csc3nc[nH]c(=S)c23)cc1C	Diaph inh CS 59
O=C(COc1cccc(F)c1)Nc1ccc2[nH]c(=O)[nH]c2c1	Diaph inh CS 55
O=C(N/C(=C/c1ccc(Br)cc1)C(=O)N1CCCC1)c1cccs1	none
COc1ccccc1/C=C/C=N/n1c(-c2cc(C)[nH]n2)n[nH]c1=S	Diaph inh CS 50.2
O=C(N/N=C/c1cc(Br)cc(Br)c1O)c1ccncc1	Diaph inh CS 52
CN(C)c1ccc(/C=N/n2c(-c3cccnc3)n[nH]c2=S)cc1	Diaph inh CS 72.1
CCOC(=O)Cc1csc(NC(=O)NC2(C(F)(F)F)Oc3ccc(Cl)cc3O2)n1 (centres undefined)	none
CC(C)(C)NC(=O)NC(=O)CN1CCN(S(=O)(=O)/C=C/c2ccccc2)CC1	none (no result: Tb hexokinase, G6PDH CS, Diaph inh CS)
Cc1ccc(S(=O)(=O)Nc2ccccc2C(=O)Nc2nc(-c3ccc(F)cc3)cs2)cc1	none
N#C/C(=C\c1cccnc1)C(=O)Nc1cccc2ccccc12	none
CCOC(=O)Cc1csc(NC(=O)NC2(C(F)(F)F)Oc3cc(Cl)c(Cl)cc3O2)n1	G6PDH CS 51
Cc1cc(S(=O)(=O)N2CCC3(CC2)OCCO3)c(C)cc1Cl	none (no result: Tb hexokinase, G6PDH CS, Diaph inh CS)
CC(C)N=c1scc(-c2cccs2)n1/N=C/c1ccc(O)c(O)c1O	Diaph inh CS 66
Fc1ccc(NC(=S)Nc2ccc3nccnc3c2)cc1	Diaph inh CS 64
O=C(NC(=S)N(CCCCO)C1CCCCC1)c1sc2ccccc2c1Cl	Diaph inh CS 72.2
Cc1ccccc1CS(=O)(=O)CCC(=O)NCCCN1CCN(c2ccccc2F)CC1	none
CCCCn1c(N)c(N(CC)C(=O)CCNC(=O)c2ccc(Cl)cc2)c(=O)[nH]c1=O	none (no result: Tb hexokinase, G6PDH CS, Diaph inh CS)
Cc1nn(-c2ccccc2)c(C)c1/C=N/n1c(-c2ccc(Cl)cc2)n[nH]c1=S	none
Cc1c(Cc2ccccc2)c(=O)oc2c(O)c(O)ccc12	Diaph inh CS 72.7
COc1ccc2[nH]c(=O)c(COC(=O)c3ccco3)cc2c1	none
Cc1cccnc1NCc1ccc(O)c2ncccc12	Diaph inh CS 77.2
CCCCn1c(N)c(N(CCOC)C(=O)C2CC(=O)N(Cc3ccc(C)cc3)C2)c(=O)[nH]c1=O (centres undefined)	none (no result: Tb hexokinase, G6PDH CS, Diaph inh CS)
CCOC(=O)CSc1nc2c(sc(=S)n2-c2ccc(OCC)cc2)c(=O)[nH]1	none
Cc1cc(Cl)ccc1NC(=O)COC(=O)c1cc([N+](=O)[O-])ccc1N1CCOCC1	none (no result: Tb hexokinase, G6PDH CS, Diaph inh CS)
Cc1oc2c(O)c(O)ccc2c(=O)c1-c1cnn(-c2ccccc2)c1	Diaph inh CS 70
CC(=O)C(C(C)=O)c1c(Cl)c(O)c(O)c2c(C(=O)c3ccccc3)coc12	Diaph inh CS 67
N#Cc1c(N)nc2c3c(sc(=N)c2c1N)NC(=O)CC3c1c(F)cccc1Cl (centres undefined)	Diaph inh CS 53
O=C(Nc1ccc(-n2ccnc2P(=O)(O)c2ccccc2)cc1)c1ccccc1Cl	none
O=C(N/C=C/n1cnc2cc(C(F)(F)F)ccc21)c1ccccc1	none
C=CCOC(=O)C1=C[C@@H](c2csc3ccccc23)C[C@@H](OCc2ccc(CO)cc2)O1	none
CN(C)C=Nc1nonc1-c1ccccc1	none (no result: G6PDH CS, Diaph inh CS)
CCc1c(C)[nH]c2ccc(OC)cc2c1=S	PfGluPho inh 67
CCNc1nc(NCC)nc(N/N=C/c2ccc(N(C)C)cc2)n1	none
NC(=S)n1[nH]c(-c2ccc([N+](=O)[O-])cc2)c(N=Nc2ccccc2[N+](=O)[O-])c1=O	none
CCCCNc1nc(=S)n(-c2ccccc2)c(C)c1C(C)=O	Diaph inh CS 71
CCN(Cc1ccncc1)Cc1ccc(OC)c(OC)c1	none (no result: Tb hexokinase, G6PDH CS, Diaph inh CS)
Cc1cc(C(=O)CCC(=O)Nc2ccc(S(N)(=O)=O)cc2)c(C)s1	none (no result: Tb hexokinase, G6PDH CS, Diaph inh CS)
COc1ccc(C(C)=O)cc1COC(=O)C1CC(=O)N(Cc2ccccc2)C1 (centres undefined)	none (no result: Tb hexokinase, G6PDH CS, Diaph inh CS)
CC(SCc1ccccc1)C(=O)N/N=C/c1ccc2c(c1)OCO2 (centres undefined)	none
CC(=O)Nc1ccccc1OCC(=O)c1cc(C)n(Cc2cccs2)c1C	none
Cc1cccc(N2CCN(C(=O)c3csc4ccccc34)CC2C)c1 (centres undefined)	none
CCOC(=O)NC1(Nc2ccc(Cl)cn2)Oc2ccccc2O1	Diaph inh CS 54.0 (no result: HKDC1 inh, PfGluPho inh)
Cc1nn(-c2ccccc2)c(C)c1/C=N/n1c(-c2ccncc2)n[nH]c1=S	Diaph inh CS 79.5
CC(=O)Oc1c(C)cc(O)c2ccccc12	G6PDH CS 50.6 (no result: HKDC1 inh, PfGluPho inh)
COc1ccccc1/C=C/C=N/n1c(-c2ccc(C)cc2)n[nH]c1=S	none
C=C1C(=O)OC2C=C(CO)CCC=C(CO)CC(OC(=O)C(C)C)C12 (centres undefined)	none (no result: Tb hexokinase, G6PDH CS, Diaph inh CS)
O=C(CSc1ncnc2c1nnn2-c1ccc(F)cc1)NCc1ccco1	none
C#CCOCCOCCOCCNc1nc(N2CCOCC2)nc(N2CCN(C(=O)[C@H](CC(N)=O)n3cc(C(N)[C@@H](C)CC)nn3)CC2)n1 (some centres undefined)	none (no result: Tb hexokinase, G6PDH CS, Diaph inh CS)
N#C/C(=N\Nc1ccc(S(=O)(=O)N2CCc3ccccc32)cc1)C(N)=S	Diaph inh CS 56
O=C(CNc1ccc2ccccc2c1)N/N=C/c1cc2ccccc2nc1Cl	Diaph inh CS 52.4
Cc1cc(C)c2c(=O)n(CC(=O)NCCCN3CCN(c4ccccc4F)CC3)sc2n1	PfGluPho inh 99
O=Cc1ccc2ccc3cccnc3c2n1	none (no result: Tb hexokinase, G6PDH CS, Diaph inh CS)
CN1CSC2=C(C#N)C(c3cccc(OCc4ccccc4)c3)CC(=O)N2C1 (centres undefined)	PfGluPho inh 92
O=[N+]([O-])c1c(NCCO)cc(N2CCCCC2)c2nonc12	Diaph inh CS 52
CC(C)NC(=O)N1CCC(c2nc3ccccc3s2)CC1	none (no result: Tb hexokinase, G6PDH CS, Diaph inh CS)
Cc1ccc(S(=O)(=O)CCC(O)c2ccc(Cl)cc2)cc1 (centres undefined)	none (no result: Tb hexokinase, G6PDH CS, Diaph inh CS)
COc1c(C)cccc1C(=O)NC(=S)Nc1cccc2nsnc12	Diaph inh CS 66
CC(=O)c1c(C(C)=O)c(C)n(-c2cccc([N+](=O)[O-])c2)c1C	none
C=CCOn1c(=O)c(-c2ccc(Br)cc2)[n+]([O-])c2ccccc21	none (no result: Tb hexokinase, G6PDH CS, Diaph inh CS)
Cc1ccc(/C=N/n2c(-c3cccnc3)n[nH]c2=S)o1	none (no result: G6PDH CS, Diaph inh CS)
O=C(N/N=C/c1cc(Cl)cc(Cl)c1O)c1ccncc1	none (no result: G6PDH CS, Diaph inh CS)
COc1ccc(NC(=O)c2cccc(S(=O)(=O)N3CCc4ccccc43)c2)cn1	none
COc1ccc(Br)cc1C(=O)Nc1ccc(C(=O)O)cc1	Diaph inh CS 92
O=C(O)CCNc1cc2ccccc2cc1C(=O)O	Diaph inh CS 64.7
